Test results published in PMC4177335 (ChemMedChem, 2014).
“Also recorded” adds a separate entry of the source. Like-named read-outs stand apart in the source and are kept apart here.

Columns and labels:
histone H3K4me3 [1] = test: Parasite histone methylation analysis; format: cell-based, P. falciparum 3D7; conditions: 5-fold IC50, 12 hours, relative to DMSO control
Outline: (§1)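 3D7 cultures were exposed for 12 h to test compound, chloroquine or DMSO vehicle. Infected blood was saponin-treated (0.15% in PBS) to remove red cells, and freed parasites were lysed by bath sonication in 2% SDS for Western blot. Trimethyl-specific bands were quantified by densitometry, normalized to core histone H3 signal and expressed relative to DMSO-treated parasites.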

[2] = ref [21]; cited from earlier work
[3] = microsomes, cited from earlier work
histone H3K9me3 [4] = test: Parasite histone methylation analysis; format: cell-based, P. falciparum 3D7; conditions: 5-fold IC50, 12 hours, relative to DMSO control
Outline: as §1

[5] = cited from earlier work
[6] = tested on: highly synchronized P. falciparum parasites; conditions: throughout the intraerythrocytic life cycle; ref [13]; cited from earlier work
[7] = tested on: chloroquine-sensitive and chloroquine-resistant parasites; conditions: ref [13]; cited from earlier work
histone H3K4me3 [8] = conditions: ref [13]; cited from earlier work
[9] = cited from earlier work; remark: listed apart in the source
HepG2 cells [10] = test: In vitro cytotoxicity assay; format: cell-based, human; conditions: for HepG2/Pf3D7: ratio HepG2 IC50 / Pf3D7 IC50; for IC50: read-out: HepG2 IC50
[11] = tested on: P. falciparum 3D7 strain parasites; test: In vitro P. falciparum growth and proliferation assay; format: cell-based, Plasmodium falciparum; conditions: for IC50: read-out: Pf3D7 IC50; for fold reduction in Pf3D7 activity: versus the comparator analogue named in the sentence
histone H3K9me3 [12] = conditions: ref [13]; cited from earlier work
HepG2 cells [13] = conditions: Table 5; ref [21]; cited from earlier work
[14] = Plasmodium falciparum, 3D7, 72 h
[15] = HepG2 cells, three days, CellTiterBlue
[16] = P. falciparum 3D7 strain, three-day SYBR Green I assay

Row | Compound | HepG2/Pf3D7 (HepG2 cells [10]) | IC50 [11, 14] [nM] | fold reduction in Pf3D7 activity [11] | IC50 (HepG2 cells [10]; [15]) [µM] | IC50 [11, 16] [nM] | IC50 (HepG2 cells [10]; Homo sapiens, HepG2, 72 h) [µM] | further results
1 | COc1cc2nc(N3CCCN(C)CC3)nc(NC3CCN(Cc4ccccc4)CC3)c2cc1OC [Compound 1, (1-Benzyl-4-piperidyl)[6,7-dimethoxy-2-(4-methyl-1,4-diazepin-1-yl)-4-quinazolinyl]amine] | 110.6 | 43.4 | – | – | – | – | H3K4me3 levels in treated parasites (histone H3K4me3 [1]): decreased; rat plasma t1/2 [2]: >4 h; rat microsome t1/2 [3]: 53 min; in vitro CLint ([3]; rat): 33 μl/min/mg protein; H3K9me3 levels in treated parasites (histone H3K9me3 [4]): decreased; logD pH 3 ([5]; pH 3): 0.5; logD pH 7.4 ([5]; pH 7.4): 5; killing phenotype [6]: fast killing phenotype; potency against chloroquine-sensitive versus chloroquine-resistant parasites [7]: equally potent; H3K4me3 levels of the parasite (histone H3K4me3 [8]): decrease; also recorded: reduced; solubility pH 2 ([9]; pH 2): >100 μg/ml; solubility pH 6.5 ([9]; pH 6.5): >100 μg/ml; H3K9me3 levels of the parasite (histone H3K9me3 [12]): decrease; HepG2/3D7 (HepG2 cells [13]): 110.6
2 | COc1cc2nc(N3C=CC=CC=C3)nc(NC3CCN(Cc4ccccc4)CC3)c2cc1OC [Compound 4, (1-Benzyl-4-piperidyl)[2-(1-azepinyl)-6,7-dimethoxy-4-quinazolinyl]amine] | – | 29.1 | – | – | – | – | Pf3D7 activity (in words) ([11]; P. falciparum 3D7 strain): comparable to 1
3 | COc1cc2nc(N3CCN(C)CC3)nc(NC(C)C)c2cc1OC [Compound 51, (Isopropyl)[6,7-dimethoxy-2-(4-methyl-1-piperazinyl)-4-quinazolinyl]amine] | – | > 300 | 7-17 fold | – | – | – | –
4 | COc1cc2nc(N3CCCN(C)CC3)nc(N(C)C3CCN(Cc4ccccc4)CC3)c2cc1OC [Compound 60, (1-Benzyl-4-piperidyl)-N-methyl[6,7-dimethoxy-2-(4-methyl-1,4-diazepin-1-yl)-4-quinazolinyl]amine] | 37.9 | – | 10-20 fold | 6 | 159 | – | –
5 | COc1cc2nc(N3CCCCC3)nc(N(C)C3CCN(Cc4ccccc4)CC3)c2cc1OC [Compound 61, (1-Benzyl-4-piperidyl)-N-methyl(6,7-dimethoxy-2-piperidino-4-quinazolinyl)amine] | 16.4 | 495 | 10-20 fold | – | – | 8.1 | –
6 | COc1cc2nc(N3C=CC=CC=C3)nc(N(C)C3CCN(Cc4ccccc4)CC3)c2cc1OC [Compound 62, (1-Benzyl-4-piperidyl)-N-methyl[2-(1-azepinyl)-6,7-dimethoxy-4-quinazolinyl]amine] | 13.6 | 400 | 10-20 fold | – | – | 5.4 | –
7 | COc1cc2nc(N3CCN(c4ccccn4)CC3)nc(N(C)C3CCN(Cc4ccccc4)CC3)c2cc1OC [Compound 63, (1-Benzyl-4-piperidyl)-N-methyl{6,7-dimethoxy-2-[4-(2-pyridyl)-1-piperazinyl]-4-quinazolinyl}amine] | 20.4 | 472 | 10-20 fold | – | – | 9.6 | –
8 | COc1cc2nc(N3CCCN(C)CC3)nc(OC3CCN(Cc4ccccc4)CC3)c2cc1OC [Compound 65, 4-(1-Benzyl-4-piperidyloxy)-6,7-dimethoxy-2-(4-methyl-1,4-diazepin-1-yl)quinazoline] | 5.4 | – | – | 7.9 | 1460 | – | –
9 | COc1cc2nc(N3CCN(c4ccccn4)CC3)nc(OC3CCN(Cc4ccccc4)CC3)c2cc1OC [Compound 66, 4-(1-Benzyl-4-piperidyloxy)-6,7-dimethoxy-2-[4-(2-pyridyl)-1-piperazinyl]quinazoline] | 7.7 | 2060 | – | – | – | 15.7 | –
10 | CN1CCCN(c2nc(NC3CCN(Cc4ccccc4)CC3)c3ccccc3n2)CC1 [Compound 73, (1-Benzyl-4-piperidyl)[2-(4-methyl-1,4-diazepin-1-yl)-4-quinazolinyl]amine] | 69.6 | – | – | 7 | 101 | – | –
11 | c1ccc(CN2CCC(Nc3nc(N4CCCCC4)nc4ccccc34)CC2)cc1 [Compound 74, (1-Benzyl-4-piperidyl)(2-piperidino-4-quinazolinyl)amine] | – | 385 | – | – | – | – | –
12 | CCN(CC)CCCC(C)Nc1ccnc2cc(Cl)ccc12 (stereo not drawn) [chloroquine] | – | – | – | – | – | – | H3K4me3 levels in treated parasites (histone H3K4me3 [1]): slight decrease; H3K9me3 levels in treated parasites (histone H3K9me3 [4]): slight increase
13 | (1-Benzyl-4-piperidyl){6,7-dimethoxy-2-[4-(2-pyridyl)-1-piperazinyl]-4-quinazolinyl}amine [Compound 75] | 14.2 | – | – | 5 | 354 | – | –
